pIC50: −log10 of the molar value. Values after ≈ are worked out from the molar mass of the structure shown.
Tests used:
Leishmania infantum [1] = assay: Antileishmanial activity against Leishmania infantum BCN150 amastigotes expressing IFP1.4 infected in BALB/c mouse splenocytes incubated for 72 hrs by infrared fluorescence imaging analysis; type: functional, organism-based; details: BCN150, Splenocyte
Outline: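 Spleens from female BALB/c mice infected intraperitoneally. Splenocytes washed 3x in PBS and seeded in 384-well plates in RPMI, 20% FCS, 1 mM pyruvate, vitamins, 10 mM HEPES, penicillin/streptomycin. Wells set by fixed IR fluorescence per well, not by cell count. Compounds at various concentrations for 72 h. Fluorescence read at 700 nm on an infrared imager.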

[2] = Selectivity index, ratio of CC50 for mouse splenocytes to IC50 for Leishmania infantum BCN150 promastigotes expressing IFP1.4; type: toxicity; details: read-out: Ratio CC50/IC50
[3] = Selectivity index, ratio of CC50 for mouse splenocytes to IC50 for Leishmania infantum BCN150 amastigotes expressing IFP1.4 infected in BALB/c mouse splenocytes; type: toxicity, cell-based; details: read-out: Ratio CC50/IC50
[4] = Cytotoxicity against mouse splenocytes by alamar blue assay; type: cell-based, Splenocyte
Leishmania infantum [5] = assay: Antileishmanial activity against late log phase promastigote stage of Leishmania infantum MHOM/FR/78/LEM75 assessed as inhibition of parasite growth incubated for 48 hrs by hemocytometer counting method; type: functional, organism-based; details: MHOM/FR/78/LEM75, 48 h
Leishmania infantum [6] = assay: Antileishmanial activity against Leishmania infantum BCN150 promastigotes expressing IFP1.4 assessed as inhibition of parasite growth by measuring the infrared fluorescence incubated for 48 hrs; type: functional, organism-based; details: BCN150, 48 h
Outline: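 Transgenic infrared-fluorescent L. infantum BCN150 promastigotes in 96-well plates. 200 µL culture per well at 1 × 10^6 with graded compound concentrations (1, 10, 100). Incubated 48 h at 26 °C, then promastigote growth assessed.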

Row | SMILES | pIC50 (Leishmania infantum [1]) | selectivity ratio [2] | selectivity ratio [3] | CC50 [4] | IC50 (Leishmania infantum [5]) | pIC50 (Leishmania infantum [6])
1 | C[C@@H]1[C@H](O)[C@@H](C)/C=C/C=C/C=C/C=C/C=C/C=C/C=C/[C@H](O[C@@H]2O[C@H](C)[C@@H](O)[C@H](N)[C@@H]2O)C[C@@H]2O[C@](O)(C[C@@H](O)C[C@@H](O)[C@H](O)CC[C@@H](O)C[C@@H](O)CC(=O)O[C@H]1C)C[C@H](O)[C@H]2C(=O)O [AMPHOTERICIN B] | 6.49 | > 260 | > 62.5 | > 20 µM | – | –
2 | C/C=C1\CCN2CCc3c([nH]c4ccccc34)[C@H]2[C@@H]1[C@@H](C(=O)OC)[C@H]1NCCc2c1[nH]c1ccccc21 | – | – | – | – | 1.56 µg/mL (≈ 3.15 µM) | –
3 | O=C(CN1CCc2c([nH]c3ccccc23)C1c1ccccc1)Nc1ccc(Cl)cc1 (configuration not stated) | 5.43 | 9.64 | 38.9 | 146 µM | – | 4.82
4 | Cc1ccc(NC(=O)CN2CCc3c([nH]c4ccccc34)C2c2ccccc2)c(C)c1 (configuration not stated) | 5.58 | > 11.8 | > 75.8 | > 200 µM | – | 4.77
5 | O=C(CN1CCc2c([nH]c3ccccc23)C1c1ccccc1)Nc1ccc([N+](=O)[O-])cc1 (configuration not stated) | 5.28 | > 24.7 | > 37.8 | > 200 µM | – | 5.09
6 | COc1ccc(NC(=O)CN2CCc3c([nH]c4ccccc34)C2c2ccccc2)cc1 (configuration not stated) | 5.19 | – | > 30.9 | > 200 µM | – | < 4.00
7 | Cc1ccc(NC(=O)CN2CCc3c([nH]c4ccccc34)C2c2ccccc2)cc1 (configuration not stated) | 5.20 | > 10.4 | > 31.7 | > 200 µM | – | 4.72
8 | O=C(CN1CCc2c([nH]c3ccccc23)C1c1ccccc1)Nc1ccc(F)cc1 (configuration not stated) | 5.38 | > 13.2 | > 48.1 | > 200 µM | – | 4.82
9 | COc1ccccc1NC(=O)CN1CCc2c([nH]c3ccccc23)C1c1ccccc1 (configuration not stated) | 5.27 | > 100 | > 37.4 | > 200 µM | – | 5.70

More lines, main results first:

Row | pIC50 (Leishmania infantum [1]) | SMILES | selectivity ratio [2] | selectivity ratio [3] | CC50 [4] | IC50 (Leishmania infantum [5]) | pIC50 (Leishmania infantum [6])
10 | 5.83 | Cc1cccc(NC(=O)CN2CCc3c([nH]c4ccccc34)C2c2ccccc2)c1 (configuration not stated) | > 26.2 | > 135 | > 200 µM | – | 5.12
11 | 5.69 | O=C(CN1CCc2c([nH]c3ccccc23)C1c1ccccc1)Nc1cccc(C(F)(F)F)c1 (configuration not stated) | > 4.43 | > 99 | > 200 µM | – | 4.35
12 | 5.98 | O=C(CN1CCc2c([nH]c3ccccc23)C1c1ccccc1)Nc1ccccc1Cl (configuration not stated) | > 9.67 | > 190 | > 200 µM | – | 4.68
13 | 5.91 | COc1cccc(NC(=O)CN2CCc3c([nH]c4ccccc34)C2c2ccccc2)c1 (configuration not stated) | > 13.7 | > 163 | > 200 µM | – | 4.84
14 | 5.82 | O=C(CN1CCc2c([nH]c3ccccc23)C1c1ccccc1)Nc1cccc(Cl)c1 (configuration not stated) | > 29.9 | > 132 | > 200 µM | – | 5.18
15 | 6.17 | Cc1ccccc1NC(=O)CN1CCc2c([nH]c3ccccc23)C1c1ccccc1 (configuration not stated) | > 19.2 | > 298 | > 200 µM | – | 4.98
16 | 5.77 | O=C(CN1CCc2c([nH]c3ccccc23)C1c1ccccc1)Nc1ccccc1 (configuration not stated) | > 16.2 | > 119 | > 200 µM | – | 4.91
17 | 5.65 | O=C(CN1CCc2c([nH]c3ccccc23)C1c1ccccc1)Nc1cccc2ccccc12 (configuration not stated) | – | > 88.9 | > 200 µM | – | < 4.00
18 | 6.06 | O=C(CN1CCc2c([nH]c3ccccc23)C1c1ccccc1)Nc1cccc([N+](=O)[O-])c1 (configuration not stated) | – | > 230 | > 200 µM | – | < 4.00

Reference: ChEMBL document CHEMBL4715752, “Synthesis and anti-leishmanial evaluation of 1-phenyl-2,3,4,9-tetrahydro-1H-β-carboline derivatives against Leishmania infantum” (Eur J Med Chem, 2016)
